# Most compounds without a hit are left out; they make up all but 2.7% or so of the library.
# MDM2 E3 inh – blocks human Mdm2 ubiquitin ligase activity; Q00987; cell-based MDM2 ubiquitination luciferase reporter, 2 h; 0 = plate control, 100 = twice control, blank-subtracted; signal enhancement, % at 5 µM; 210,000 compounds, 0.11% hits;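 active = signal enhancement of 30% or more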;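 also: luminescence tracks abundance of the self-degrading MDM2-luciferase fusion protein; higher signal means inhibition of MDM2 E3 ligase activity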
#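 system = mammalian cells stably expressing self-ubiquitinating, self-degrading MDM2 E3–luciferase fusion | quantity = 2000 cells per well seeded | incubation = 4 h cell settling then 2 h compound exposure, 37 °C | signal = SteadyLite luminescence, 15 min reagent step | benchmarks = plate control and blank wells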
# Wee1 degr inh – inhibitors of human Wee1 degradation; P30291; HeLa Luc-Wee1K328M stability, luciferase luminescence; 100% = proteasome inhibitor MG132 effect; reporter increase, % at 5 µM; 220,000 compounds, 1.2% hits; AID 1321;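 active = activation above the mean of all tested compounds plus 3 SD, set per screening run, cut at about 8.8% in these data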;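 also: cells exposed to compound for 20 h before luminescence read; 0% = DMSO alone and 100% = MG132 at 30 µM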
# TbHK1 inh – T. brucei hexokinase 1 inhibition; 220,000 compounds, 0.11% hits; recombinant TbHK1, G6PDH-coupled NADH A340; inhibition, % at 10 µM;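 active = inhibition of 50% or more in the single-dose primary screen; inactive = inhibition below 50%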
# Hck Nef HTS – human Hck-Nef kinase inhibition; inhibition, % at 20 µM; AID 463187; 220,000 compounds, 0.68% hits; Recombinant Hck-YEEI plus Nef, Z-Lyte FRET kinase assay; P08631;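 active = Hck-Nef kinase inhibition above about 50%, limit read from the data; inactive = inhibition below that limit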;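 also: 0% = DMSO with Hck plus Nef and 100% = Hck alone without Nef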
# 14-3-3 Bad inh – disrupts binding of bovine 14-3-3 zeta to phospho-Bad peptide. TR-FRET 14-3-3zeta/Dy647-pBad peptide displacement, 1 h. AID 781. P63103. inhibition, % at 21.7 µM. 220,000 compounds, 0.71% hits;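 active = inhibition above about 70%, limit read from the data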;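 also: 0% = full 14-3-3 plus peptide FRET controls and 100% = background without 14-3-3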
# Target sequence (P63103 whole entry, looked up): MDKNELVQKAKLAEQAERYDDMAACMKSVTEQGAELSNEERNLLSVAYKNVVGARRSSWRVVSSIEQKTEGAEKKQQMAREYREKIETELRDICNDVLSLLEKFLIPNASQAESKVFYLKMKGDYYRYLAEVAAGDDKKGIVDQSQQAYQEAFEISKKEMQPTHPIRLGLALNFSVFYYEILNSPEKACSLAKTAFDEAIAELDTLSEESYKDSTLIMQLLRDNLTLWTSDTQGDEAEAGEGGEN
# The depositor's hits bear a star; . = not tested or not shown; + = active, no number; ! = not active in a repeat; [ ] = another dose, or the depositor's remark.
SMILES,MDM2 E3 inh,Wee1 degr inh,TbHK1 inh,Hck Nef HTS,14-3-3 Bad inh
CNS(=O)(=O)c1cccc(C(=O)OCC(=O)Nc2ccc(Cl)cc2F)c1,-5,9.8*,5,15,-2
OCCCc1nc2ccccc2[nH]1,-2,-1,4,10,-3
COc1ccc(S(=O)(=O)Nc2ccccc2Cl)cc1NC(C)=O,6,4,-4,16,91*
O=C(c1cc2nc(-c3ccccc3)cc(-c3ccccc3)n2n1)N1CCN(C(=O)c2ccco2)CC1,-29,-2,-11,3,41
CCOc1ccc(-n2nc(C(=O)N3CCN(CC)CC3)c3ccccc3c2=O)cc1,-4,9.6*,-5,-2,-5
CC(C)C(=O)Nc1ccc(NC(=O)c2cccc(F)c2)cn1,-5,2,-11,1,76*
OC(CNCc1ccccc1)c1ccccc1 (stereo not given),-18,1,-9,15,-15
COc1ccc(CN2CCc3ccccc3C2)c(OC)c1OC,-3,-2,-6,1,41
O=C(COc1ccc2ccccc2c1)Nc1cccc2c1C(=O)NC2=O,-8,1,-1,60*,66
COc1ccccc1C(=O)OCC(=O)Nc1cc(S(=O)(=O)N2CCOCC2)ccc1N1CCCC1,3,5,3,0,-8
CCOC(=O)/C(C#N)=C/c1c[nH]c2ccccc12,-15,10*!,-27,25,-17
C=C1C(C(=O)Nc2ccc(OCC)cc2)C1C(=O)Nc1ccc(OCC)cc1 (stereo not given),11,1,-4,-17,-2
Cc1ccc(S(=O)(=O)N2CCC(=O)N(C(COCc3cccc(C)c3)Cc3ccccc3)CC2)cc1 (stereo not given),.,1,3,-7,7
O=C(Cn1nc(C(=O)O)c2ccccc2c1=O)NC12CC3CC(CC(C3)C1)C2,-1,-1,-1,-9,-4
Cn1c(Cn2c3ccccc3c3ccccc32)n[nH]c1=S,-6,9.4*,-13,11,-6
C[C@H](NS(=O)(=O)c1ccccc1F)C(=O)OCC(=O)N1CCc2ccccc21,-3,0,-11,1,0
CCCCNCc1nc2ccccc2c(=O)[nH]1,-12,8.9*,-5,22,-15
COc1ccc(C)cc1S(=O)(=O)N(C)CC(=O)NC1CCCCCC1,-12,0,-1,5,4
C=CCN(c1ccccc1)S(=O)(=O)c1cccc(C(=O)OCC(=O)NCCOC)c1,.,-1,-4,14,7
COc1ccc(Cl)cc1Nc1nc(-c2sc(NC(=O)c3ccccc3)nc2C)cs1,-15,-1,-25,14,65
CCN(CC)c1ccc(NC(=O)Cn2c(C(C)NC(=O)c3ccccc3)nc3ccccc32)cc1 (stereo not given),-13,0,-2,15,60
COc1cccc(OC)c1OCCCCN1CCCC1,-13,5,3,0,74*
C=CCNC(=O)c1cc2c(=O)n3cc(C)ccc3nc2nc1NCC1CCCO1 (stereo not given),-5,-3,-8,179*,-8
O=[N+]([O-])c1ccc(O)c(/C=N/n2cnc3ccccc32)c1,-12,-3,-24,0,8
c1ccc(-c2noc(CN3CCN(c4ccccc4)CC3)n2)cc1,-10,1,-14,1,3
SMILES,MDM2 E3 inh,Wee1 degr inh,TbHK1 inh,Hck Nef HTS,14-3-3 Bad inh
N/C(=N\N=C\c1cccs1)SC1CC(=O)N(c2cccc([N+](=O)[O-])c2)C1=O (stereo not given),-6,0,-17,-29,82*
O=C1/C(=C\c2ccco2)SC(=S)N1c1ccc(O)cc1,-7,-1,-2,72*,2
Clc1ccc(OCCCn2cncn2)cc1Cl,-12,-2,6,-1,86*
CCc1cc(C(=O)COc2ccc(F)cc2)c(O)cc1O,-9,2,-29,-1,-6
O=C(COC(=O)CCN1C(=O)/C(=C\C=C\c2ccccc2)SC1=S)Nc1cc(F)ccc1F,2,3,4,126*,-10
Cc1cccn2c(=O)c3cc(C(=O)NC4CCCC4)c(=N)n(C4CCCC4)c3nc12,-12,-2,-5,66*,0
CCc1nc2c(c(=O)[nH]1)C1(CCCC1)Cc1ccccc1-2,-1,0,0,4,3
CCCCCCc1cc2cc(C(N)=O)c(=N)oc2cc1O,-21,-1,5,72*,15
CCN1C(=O)CC2(C[N+]3(C)CCC2CC3)C1=O (stereo not given),-6,-1,7,1,-3
COc1ccc(CC(=O)n2nc(-c3ccccc3)nc2NCc2ccco2)cc1,5,0,-8,1,78*
COCCn1c(SCc2ccc(C(=O)OC)o2)nc2cc(Cl)ccc2c1=O,-11,-1,3,0,-4
COC(=O)c1c(NC(=O)c2ccccc2)sc2c1CC(C)(C)OC2,-1,9.4*,-6,0,2
CCN1CCN(CCCNC(=O)c2ccc(/C=C3/Sc4ccccc4N(Cc4ccccc4F)C3=O)cc2)CC1,-18,3,-6,-8,81*
COc1cc(OC)cc(-c2ncc3ccccn23)c1,8,-2,-10,8,70
COCCn1nnnc1C(c1ccc2ncccc2c1)N1CCN(c2ccccc2F)CC1 (stereo not given),-16,5,-11,1,76*
Cc1cc(C)cc(Oc2nn[nH]n2)c1,1,1,8,-1,71*
O=C(Nc1ccc(Cl)c(Cl)c1)Nc1ccccc1C(=O)O,-56,-3,-1,-5,-4
COc1ccc(CN2CCN(c3ccccn3)CC2)cc1OCc1ccccc1,-4,-1,-7,-2,70*
Cc1ccc(CN2CCN(CC3CC4C=CC3C4)CC2)cc1 (stereo not given),-10,2,3,1,72*
Cc1cccn2c(=O)c3cc(C#N)c(=O)n(CC4CCCO4)c3nc12 (stereo not given),1,-1,0,+,17
Cn1c(SCc2ccc(C#N)cc2)nnc1-c1ccccc1,-10,4,4,-2,6
CC(CCc1ccccc1)NC(=O)c1cc2sccc2n1C (stereo not given),1,-4,-3,-3,-3
O=C(Nc1ccc(F)cc1)C1CCN(S(=O)(=O)c2cccs2)CC1,-51,-1,7,20,6
c1ccc(-c2ccccc2OCCOCCN2CCNCC2)cc1,-4,1,4,18,27
COc1ccccc1NC(=O)c1ccc(NC(=O)c2cc3c(s2)CCC3)cc1,-10,1,-3,2,79*[fluorescence artefact?]
CSC(=S)N/N=C(\C)c1ccc(Br)cc1,-8,-1,1,23,-22
Cc1cc(F)ccc1S(=O)(=O)N1CCCOC1CNC(=O)C(=O)NCc1ccco1 (stereo not given),5,9.1*,-3,5,-6
